# According to ChEMBL document CHEMBL4138242, “Synthesis and antibacterial evaluation of novel cationic chalcone derivatives possessing broad spectrum antibacterial activity” (Eur J Med Chem, 2018):
# Test system: Klebsiella pneumoniae
# Assay: Antibacterial activity against drug-resistant carbapenemase producing Klebsiella pneumoniae clinical isolate KP-13-54 after 16 to 20 hrs by broth microdilution method
# Type: functional
# Outline: (§1)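 CLSI broth microdilution in Mueller-Hinton broth. A 4-6 h culture was diluted to about 10⁶ CFU/mL and mixed 1:1 with compound dilutions prepared at 256 to 0.5 µg/mL from aqueous stocks. Plates were incubated at 37 °C for 16-20 h and read visually for MIC. Each concentration was run in duplicate, and the experiment was repeated at least twice. Vancomycin and meropenem were comparators.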
row,Compound,MIC [µg/mL]
1,CCCCCCCC[N+](C)(C)CC(=O)Nc1ccc(C(=O)/C=C/c2cccs2)cc1.[Cl-],8

# Test system: Klebsiella pneumoniae
# Assay: Antibacterial activity against drug-resistant carbapenemase producing Klebsiella pneumoniae clinical isolate KP-14-2 after 16 to 20 hrs by broth microdilution method
# Type: functional
# Outline: as §1
row,Compound,MIC [µg/mL]
1,CCCCCCCC[N+](C)(C)CC(=O)Nc1ccc(C(=O)/C=C/c2cccs2)cc1.[Cl-],2

# Test system: Klebsiella pneumoniae
# Assay: Antibacterial activity against drug-resistant carbapenemase producing Klebsiella pneumoniae clinical isolate EC-13-23 after 16 to 20 hrs by broth microdilution method
# Type: functional
# Outline: as §1
row,Compound,MIC [µg/mL]
1,CCCCCCCC[N+](C)(C)CC(=O)Nc1ccc(C(=O)/C=C/c2cccs2)cc1.[Cl-],8

# Test system: Klebsiella pneumoniae
# Assay: Antibacterial activity against drug-resistant carbapenemase producing Klebsiella pneumoniae clinical isolate KP-14-5 after 16 to 20 hrs by broth microdilution method
# Type: functional
# Outline: as §1
row,Compound,MIC [µg/mL]
1,CCCCCCCC[N+](C)(C)CC(=O)Nc1ccc(C(=O)/C=C/c2cccs2)cc1.[Cl-],8

# Test system: Klebsiella pneumoniae
# Assay: Antibacterial activity against drug-resistant carbapenemase producing Klebsiella pneumoniae clinical isolate KP-13-55 after 16 to 20 hrs by broth microdilution method
# Type: functional
# Outline: as §1
row,Compound,MIC [µg/mL]
1,CCCCCCCC[N+](C)(C)CC(=O)Nc1ccc(C(=O)/C=C/c2cccs2)cc1.[Cl-],16

# Test system: Klebsiella pneumoniae
# Assay: Antibacterial activity against drug-resistant carbapenemase producing Klebsiella pneumoniae clinical isolate KP-14-45 after 16 to 20 hrs by broth microdilution method
# Type: functional
# Outline: as §1
row,Compound,MIC [µg/mL]
1,CCCCCCCC[N+](C)(C)CC(=O)Nc1ccc(C(=O)/C=C/c2cccs2)cc1.[Cl-],16

# Test system: Klebsiella pneumoniae
# Assay: Antibacterial activity against drug-resistant carbapenemase producing Klebsiella pneumoniae clinical isolate KP-14-18 after 16 to 20 hrs by broth microdilution method
# Type: functional
# Outline: as §1
row,Compound,MIC [µg/mL]
1,CCCCCCCC[N+](C)(C)CC(=O)Nc1ccc(C(=O)/C=C/c2cccs2)cc1.[Cl-],16

# Test system: Escherichia coli
# Assay: Antibacterial activity against drug-resistant NDM1 producing Escherichia coli clinical isolate EC-13-49 after 16 to 20 hrs by broth microdilution method
# Type: functional
# Outline: as §1
row,Compound,MIC [µg/mL]
1,CCCCCCCC[N+](C)(C)CC(=O)Nc1ccc(C(=O)/C=C/c2cccs2)cc1.[Cl-],4

# Test system: Escherichia coli
# Assay: Antibacterial activity against drug-resistant NDM1 producing Escherichia coli clinical isolate Ecl-14-58 after 16 to 20 hrs by broth microdilution method
# Type: functional
# Outline: as §1
row,Compound,MIC [µg/mL]
1,CCCCCCCC[N+](C)(C)CC(=O)Nc1ccc(C(=O)/C=C/c2cccs2)cc1.[Cl-],8

# Test system: Escherichia coli
# Assay: Antibacterial activity against drug-resistant NDM1 producing Escherichia coli clinical isolate KP-13-58 after 16 to 20 hrs by broth microdilution method
# Type: functional
# Outline: as §1
row,Compound,MIC [µg/mL]
1,CCCCCCCC[N+](C)(C)CC(=O)Nc1ccc(C(=O)/C=C/c2cccs2)cc1.[Cl-],2

# Test system: Escherichia coli
# Assay: Antibacterial activity against drug-resistant NDM1 producing Escherichia coli clinical isolate Ecl-13-62 after 16 to 20 hrs by broth microdilution method
# Type: functional
# Outline: as §1
row,Compound,MIC [µg/mL]
1,CCCCCCCC[N+](C)(C)CC(=O)Nc1ccc(C(=O)/C=C/c2cccs2)cc1.[Cl-],8

# Test system: Escherichia coli
# Assay: Antibacterial activity against drug-resistant NDM1 producing Escherichia coli clinical isolate EC-14-54 after 16 to 20 hrs by broth microdilution method
# Type: functional
# Outline: as §1
row,Compound,MIC [µg/mL]
1,CCCCCCCC[N+](C)(C)CC(=O)Nc1ccc(C(=O)/C=C/c2cccs2)cc1.[Cl-],4

# Test system: Escherichia coli
# Assay: Antibacterial activity against drug-resistant NDM1 producing Escherichia coli clinical isolate Ecl-14-59 after 16 to 20 hrs by broth microdilution method
# Type: functional
# Outline: as §1
row,Compound,MIC [µg/mL]
1,CCCCCCCC[N+](C)(C)CC(=O)Nc1ccc(C(=O)/C=C/c2cccs2)cc1.[Cl-],8

# Test system: Escherichia coli
# Assay: Antibacterial activity against drug-resistant NDM1 producing Escherichia coli clinical isolate EA-14-61 after 16 to 20 hrs by broth microdilution method
# Type: functional
# Outline: as §1
row,Compound,MIC [µg/mL]
1,CCCCCCCC[N+](C)(C)CC(=O)Nc1ccc(C(=O)/C=C/c2cccs2)cc1.[Cl-],8

# Test system: Escherichia coli
# Assay: Antibacterial activity against drug-resistant NDM1 producing Escherichia coli clinical isolate Ecl-14-56 after 16 to 20 hrs by broth microdilution method
# Type: functional
# Outline: as §1
row,Compound,MIC [µg/mL]
1,CCCCCCCC[N+](C)(C)CC(=O)Nc1ccc(C(=O)/C=C/c2cccs2)cc1.[Cl-],8

# Test system: Escherichia coli
# Assay: Antibacterial activity against drug-resistant NDM1 producing Escherichia coli clinical isolate 1460 after 16 to 20 hrs by broth microdilution method
# Type: functional
# Outline: as §1
row,Compound,MIC [µg/mL]
1,CCCCCCCC[N+](C)(C)CC(=O)Nc1ccc(C(=O)/C=C/c2cccs2)cc1.[Cl-],2

# Test system: Escherichia coli
# Assay: Antibacterial activity against drug-resistant NDM1 producing Escherichia coli clinical isolate SM-15-84 after 16 to 20 hrs by broth microdilution method
# Type: functional
# Outline: as §1
row,Compound,MIC [µg/mL]
1,CCCCCCCC[N+](C)(C)CC(=O)Nc1ccc(C(=O)/C=C/c2cccs2)cc1.[Cl-],4

# Test system: Escherichia coli
# Assay: Antibacterial activity against drug-resistant NDM1 producing Escherichia coli clinical isolate CF-15-61 after 16 to 20 hrs by broth microdilution method
# Type: functional
# Outline: as §1
row,Compound,MIC [µg/mL]
1,CCCCCCCC[N+](C)(C)CC(=O)Nc1ccc(C(=O)/C=C/c2cccs2)cc1.[Cl-],8

# Test system: Escherichia coli
# Assay: Antibacterial activity against drug-resistant NDM1 producing Escherichia coli clinical isolate CF-13-61 after 16 to 20 hrs by broth microdilution method
# Type: functional
# Outline: as §1
row,Compound,MIC [µg/mL]
1,CCCCCCCC[N+](C)(C)CC(=O)Nc1ccc(C(=O)/C=C/c2cccs2)cc1.[Cl-],8
